From PubChem
Rows were chosen to be rich in hits. Some 2% of all compounds tested hit in one or more screens of this group.
Neddyl block: inhibitors of cullin neddylation, primary screen, biochemical, TR-FRET, uHTS, NAE and Ubc12 | NEDD8-conjugating enzyme Ubc12 (Homo sapiens) + NEDD8-activating enzyme E1 regulatory … | calls only at 25 µM | 0.58% of 360,000 active | AID 651699, 2012; in the data active means inhibition above about 36%
NR2E3 ag-1: inhibitors of NR2E3-RetCOR corepressor binding, primary screen, NR2E3 agonist project, biochemical, TR-FRET, GST-NR2E3, biotin-RetCOR | inhibition of corepressor binding, % at 4.78 µM | Photoreceptor-specific nuclear receptor (Homo sapiens), Q9Y5X4 | 1536-well | 0.12% of 320,000 active | AID 2300, 2010;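 active means percent inhibition above the cutoff of mean plus 3 SD of all tested compounds, set per screening campaign, cut at about 20% in these data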;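 further: 0% = DMSO wells and 100% = biotin wells as full block of FRET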
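System: GST-tagged NR2E3 plus biotinylated RetCOR corepressor; Amount: 1.35 nM GST-tagged NR2E3 final; Dosing: single nominal compound dose of 4.8 µM; Schedule: 5 h incubation at 4 °C; Technique: TR-FRET with europium anti-GST and streptavidin-D2, 340 nm excitation; Controls: biotin wells as high control, 0.6% DMSO wells as low control.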
PG9 Ab binder: binders of HIV-1 gp120 antibody PG9, primary screen, biochemical, TR-FRET; HIV-1 gp120 / PG9 antibody interaction; TR-FRET gp120-PG9 antibody binding; inhibition, % at 6.7 µM; 0.43% of 360,000 active; AID 624416, 2012; in the data active means inhibition above about 8.5%
NR2E3 ag-2: NR2E3 agonists in two-hybrid cells, primary screen, cell-based, luminescence, CHO-S, Gal4-NCOR/VP16-NR2E3 | luciferase | inhibition of corepressor binding, % at 3.98 µM | Photoreceptor-specific nuclear receptor (Homo sapiens), Q9Y5X4 | 0.35% of 360,000 active;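 active means inhibition above the mean of all tested compounds plus 3 SD, cut at about 70% in these data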;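 further: 0% = DMSO with NR2E3 transfected cells and 100% = cells lacking NR2E3 construct; higher means lower luciferase signal from less NR2E3 corepressor binding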
NR1D1 modulator: modulators of Rev-erb alpha DNA binding, primary screen, biochemical, FITC-DNA, fluorescence polarization, uHTS | Nuclear receptor subfamily 1 group D member 1 (Homo sapiens), P20393 | Rev-erbα–FITC-DNA binding, 90 min | activity, % at 10 µM | 0.79% of 370,000 active | AID 1259318, 2017;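 active means activity above about 14%, limit read from the data; passing the limit was not always enough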;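 further: 0% = DMSO wells with 35 nM protein and 100% = DMSO wells with 750 nM protein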
Target sequence (P20393 whole entry, looked up): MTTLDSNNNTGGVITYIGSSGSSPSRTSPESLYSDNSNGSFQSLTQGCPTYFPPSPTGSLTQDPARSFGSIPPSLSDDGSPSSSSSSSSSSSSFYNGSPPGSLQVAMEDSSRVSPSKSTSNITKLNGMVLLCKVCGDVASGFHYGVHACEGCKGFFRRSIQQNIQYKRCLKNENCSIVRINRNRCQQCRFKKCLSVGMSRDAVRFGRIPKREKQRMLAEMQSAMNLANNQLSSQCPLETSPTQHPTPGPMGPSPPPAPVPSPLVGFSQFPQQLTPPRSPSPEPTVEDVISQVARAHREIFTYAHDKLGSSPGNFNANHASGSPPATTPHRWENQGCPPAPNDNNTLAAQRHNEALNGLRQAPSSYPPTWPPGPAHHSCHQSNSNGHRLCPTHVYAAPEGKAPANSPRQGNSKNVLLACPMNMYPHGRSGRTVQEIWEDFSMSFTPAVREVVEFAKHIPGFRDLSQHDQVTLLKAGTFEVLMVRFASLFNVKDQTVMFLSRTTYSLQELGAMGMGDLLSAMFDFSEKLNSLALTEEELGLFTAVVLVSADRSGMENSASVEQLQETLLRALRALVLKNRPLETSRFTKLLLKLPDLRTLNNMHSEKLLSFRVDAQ
Neddyl conf: blockade of NEDD8 conjugation to cullin – biochemical, TR-FRET, single concentration, confirmation; shares compounds with Neddyl block; calls only at 25 µM; TR-FRET cullin neddylation biochemical assay; 13% of 1,800 active; in the data active means inhibition above about 40%;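 further: neddylation substrate is the cullin 1 ring ligase complex with SKP2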
An asterisk follows results filed as active.

Results for COc1ccc(S(=O)(=O)N2CCN(C(=O)CNC(=O)c3ccc4c(c3)OCO4)CC2)cc1 ?
Neddyl block: inactive; NR2E3 ag-1: -1; PG9 Ab binder: -1; NR2E3 ag-2: -14; NR1D1 modulator: -7

Results for O=C(NNc1nc2c(F)cccc2s1)C1=COCCO1 ?
Neddyl block: inactive; NR2E3 ag-1: -1; PG9 Ab binder: 0; NR2E3 ag-2: -35; NR1D1 modulator: -4

What do the screens show for `CCNC(=S)N(CCN(C)C)Cc1cc2cc(OCC)ccc2[nH]c1=O`?
Neddyl block: active; NR2E3 ag-1: -1; PG9 Ab binder: -1; NR2E3 ag-2: -3; NR1D1 modulator: -2; Neddyl conf: inactive

How did COc1ccc(C(=O)NCCNc2nc3c(C)cccc3cc2C#N)cc1OC do in these assays?
Neddyl block: active; NR2E3 ag-1: 2; PG9 Ab binder: -2; NR2E3 ag-2: -3; NR1D1 modulator: -1

How did CCOc1ccc(C2NC(=O)c3ccccc3O2)cc1OC (stereo not given) do in these assays?
Neddyl block: inactive; NR2E3 ag-1: -1; PG9 Ab binder: 0; NR2E3 ag-2: 2; NR1D1 modulator: -2

What do the screens show for `CCOC(=O)c1ccccc1NC(=O)C1CCN(c2ncnc3sc(C)c(C)c23)CC1`?
Neddyl block: inactive; NR2E3 ag-1: -1; NR2E3 ag-2: 2

What do the screens show for `O=C1C=C(OCCF)CC(c2ccccc2C(F)(F)F)O1` (stereo not given)?
Neddyl block: inactive; PG9 Ab binder: 2; NR1D1 modulator: -2

What do the screens show for `COc1ccccc1NS(=O)(=O)c1cccc(C(=O)N/N=C/c2cn(-c3ccccc3)nc2-c2ccccc2)c1`?
Neddyl block: active; NR2E3 ag-1: -3; PG9 Ab binder: -3; NR2E3 ag-2: -15; NR1D1 modulator: -5

What do the screens show for `COc1ccc(C(=O)Nc2sc3c(c2C(=O)O)CC(C)(C)OC3)cc1`?
Neddyl block: active; NR2E3 ag-1: 0; PG9 Ab binder: 0; NR2E3 ag-2: -28; NR1D1 modulator: -3; Neddyl conf: active

What do the screens show for `CC1Cn2c(nnc2-c2cc3ccccc3cc2O)S1` (stereo not given)?
Neddyl block: active; NR2E3 ag-1: 6; PG9 Ab binder: 3; NR2E3 ag-2: 4; NR1D1 modulator: -1; Neddyl conf: inactive

Results for CSc1ccc(/C=N/NC(=O)c2ccc(-n3cnnn3)cc2)cc1 ?
Neddyl block: active; NR2E3 ag-1: 3; PG9 Ab binder: 1; NR2E3 ag-2: -21; NR1D1 modulator: 1; Neddyl conf: inactive

Results for O=c1[nH]c(=O)n(C2C[C@@H](O)[C@@H](CO)O2)cc1F (stereo not given in full) ?
NR1D1 modulator: 11

Results for Cc1ccc(-c2ccc(C(=O)Nc3ccccc3)o2)c2ccccc12 ?
Neddyl block: active; NR2E3 ag-1: 2; PG9 Ab binder: 1; NR2E3 ag-2: -68; NR1D1 modulator: 5; Neddyl conf: inactive

Results for CCOC(=O)[C@@H]1[C@H]2COc3cc(OC)ccc3[C@H]2N2C(=O)N(c3ccc(C(F)(F)F)cc3)C(=O)[C@]12C ?
Neddyl block: inactive; PG9 Ab binder: 0; NR2E3 ag-2: 38; NR1D1 modulator: -2

Results for NC1=Nc2cccc3cccc1c23 ?
Neddyl block: active; NR2E3 ag-1: -5; PG9 Ab binder: 0; NR2E3 ag-2: -9; NR1D1 modulator: -2; Neddyl conf: inactive

Results for CCOC(=O)c1sc(-c2cccs2)nc1C ?
Neddyl block: active; NR2E3 ag-1: 5; PG9 Ab binder: 1; NR2E3 ag-2: 6; NR1D1 modulator: -1; Neddyl conf: inactive

Results for CCc1ccc2nc(N3CCN(C)CC3)c(C#N)cc2c1 ?
Neddyl block: active; NR2E3 ag-1: 0; PG9 Ab binder: 0; NR2E3 ag-2: 5; NR1D1 modulator: -3; Neddyl conf: inactive

What do the screens show for `CCn1c2ccccc2c2nc3cc(OC)c(OC)cc3nc21`?
Neddyl block: active; NR2E3 ag-1: 3; PG9 Ab binder: 3; NR2E3 ag-2: -80; NR1D1 modulator: 0

How did COc1ccc(Nc2nc(N)c(C(=O)c3ccc(OC)cc3)s2)cc1 do in these assays?
Neddyl block: inactive; NR2E3 ag-1: -1; PG9 Ab binder: -1; NR2E3 ag-2: -36; NR1D1 modulator: -3

Results for O=S(=O)([N-]c1nc2ccccc2nc1-[n+]1ccccc1)c1ccc(Cl)cc1 ?
Neddyl block: inactive; NR2E3 ag-1: -1; PG9 Ab binder: 0; NR2E3 ag-2: 14; NR1D1 modulator: 1

How did COc1ccc2sc(-c3ccc(SC)cc3)c(C#CC(C)(C)O)c2c1 do in these assays?
Neddyl block: inactive; NR2E3 ag-1: 3; PG9 Ab binder: -1; NR2E3 ag-2: -6; NR1D1 modulator: 3

How did O=C(O)c1cc(-c2cccs2)nc2ccc(F)cc12 do in these assays?
NR2E3 ag-1: 5; PG9 Ab binder: 4; NR2E3 ag-2: -18; NR1D1 modulator: -1

Results for CCOC(=O)c1c(-n2cnnn2)sc2c1CCCC2 ?
NR2E3 ag-1: 3; PG9 Ab binder: -1; NR2E3 ag-2: -13; NR1D1 modulator: -3

What do the screens show for `COc1ccc2c(c1)c(C)cc[n+]2Cc1ccccc1`?
Neddyl block: active; PG9 Ab binder: -1; NR2E3 ag-2: -33; NR1D1 modulator: 2

Results for CCOC(=O)C(=CNc1ccc(O)c(C(=O)OC)c1)C(=O)OCC ?
Neddyl block: active; NR2E3 ag-1: 4; PG9 Ab binder: 0; NR2E3 ag-2: -22; NR1D1 modulator: 0; Neddyl conf: inactive

Results for Oc1ccccc1C=NNC(=S)Nc1ccc(F)cc1 ?
Neddyl block: active; PG9 Ab binder: -2; NR2E3 ag-2: 36; NR1D1 modulator: 2

Results for CC(=O)Nc1cncc(-c2cccc(C(=O)N3CCOCC3)c2)n1 ?
Neddyl block: inactive; PG9 Ab binder: -1; NR2E3 ag-2: -21; NR1D1 modulator: 4
